Measured values from ChEMBL document CHEMBL4052804, “Design and synthesis of piperazine acetate podophyllotoxin ester derivatives targeting tubulin depolymerization as new anticancer agents” (Bioorg Med Chem Lett, 2017).

Legend:
[1] = test system: MCF7; experiment: Cell cycle arrest in human MCF7 cells assessed as accumulation at G2/M phase at 0.9 uM after 12 hrs by propidium iodide staining based flow cytometric method (reference value: 5.43 to 13.68%); format: functional
[2] = test system: MCF7; experiment: Induction of apoptosis in human MCF7 cells assessed as late apoptotic cells at 4 uM after 24 hrs by Annexin-V-FITC/propidium iodide staining based flow cytometric method (reference value: 2 to 3.7%); format: functional
[3] = test system: MCF7; experiment: Cell cycle arrest in human MCF7 cells assessed as accumulation at G1 phase at 0.6 uM after 12 hrs by propidium iodide staining based flow cytometric method (reference value: 58.69 to 62.23%); format: functional
[4] = test system: MCF7; experiment: Cell cycle arrest in human MCF7 cells assessed as accumulation at G1 phase at 0.6 uM after 4 hrs by propidium iodide staining based flow cytometric method (reference value: 60.19 to 60.87%); format: functional
[5] = test system: MCF7; experiment: Induction of apoptosis in human MCF7 cells assessed as necrotic cells at 4 uM after 24 hrs by Annexin-V-FITC/propidium iodide staining based flow cytometric method (reference value: 2.35 to 2.49%); format: functional
[6] = test system: MCF7; experiment: Cell cycle arrest in human MCF7 cells assessed as accumulation at G2/M phase at 0.6 uM after 12 hrs by propidium iodide staining based flow cytometric method (reference value: 5.43 to 13.68%); format: functional
[7] = test system: HepG2; experiment: Cytotoxicity against human HepG2 cells after 24 hrs by MTT assay; format: functional, cell-based; details: HepG2, 24 h
Outline: (§1)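 In vitro antiproliferative screen by MTT assay against human MCF-7 breast, HeLa cervical, A549 lung adenocarcinoma and HepG-2 hepatoma cells. Output is the IC50.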

[8] = test system: MCF7; experiment: Induction of apoptosis in human MCF7 cells assessed as early apoptotic cells at 12 uM after 24 hrs by Annexin-V-FITC/propidium iodide staining based flow cytometric method (reference value: 2.36 to 2.86%); format: functional
[9] = test system: MCF7; experiment: Induction of apoptosis in human MCF7 cells assessed as late apoptotic cells at 8 uM after 24 hrs by Annexin-V-FITC/propidium iodide staining based flow cytometric method (reference value: 2 to 3.7%); format: functional
[10] = test system: L02; experiment: Cytotoxicity against human L02 cells after 24 hrs by MTT assay; format: cell-based; details: L02, 24 h
Outline: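 Normal human liver L02 cells were tested at multiple concentrations in an MTT assay. Output is the median cytotoxic concentration (CC50).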

[11] = test system: MCF7; experiment: Induction of apoptosis in human MCF7 cells assessed as late apoptotic cells at 2 uM after 24 hrs by Annexin-V-FITC/propidium iodide staining based flow cytometric method (reference value: 2 to 3.7%); format: functional
[12] = test system: MCF7; experiment: Induction of apoptosis in human MCF7 cells assessed as necrotic cells at 12 uM after 24 hrs by Annexin-V-FITC/propidium iodide staining based flow cytometric method (reference value: 2.35 to 2.49%); format: functional
[13] = test system: MCF7; experiment: Cell cycle arrest in human MCF7 cells assessed as accumulation at S phase at 0.6 uM after 12 hrs by propidium iodide staining based flow cytometric method (reference value: 27.63 to 32.34%); format: functional
[14] = test system: MCF7; experiment: Induction of apoptosis in human MCF7 cells assessed as necrotic cells at 8 uM after 24 hrs by Annexin-V-FITC/propidium iodide staining based flow cytometric method (reference value: 2.35 to 2.49%); format: functional
[15] = test system: MCF7; experiment: Cell cycle arrest in human MCF7 cells assessed as accumulation at G2/M phase at 0.6 uM after 8 hrs by propidium iodide staining based flow cytometric method (reference value: 7.59 to 9.58%); format: functional
[16] = test system: MCF7; experiment: Induction of apoptosis in human MCF7 cells assessed as viable cells at 4 uM after 24 hrs by Annexin-V-FITC/propidium iodide staining based flow cytometric method (reference value: 91.6 to 92.7%); format: functional; details: MCF7, 24 h, read-out: Activity
[17] = test system: MCF7; experiment: Cell cycle arrest in human MCF7 cells assessed as accumulation at S phase at 0.6 uM after 8 hrs by propidium iodide staining based flow cytometric method (reference value: 29.55 to 32.22%); format: functional
[18] = test system: MCF7; experiment: Cell cycle arrest in human MCF7 cells assessed as accumulation at G1 phase at 0.6 uM after 8 hrs by propidium iodide staining based flow cytometric method (reference value: 60.19 to 60.87%); format: functional
[19] = test system: MCF7; experiment: Cell cycle arrest in human MCF7 cells assessed as accumulation at G1 phase at 0.3 uM after 12 hrs by propidium iodide staining based flow cytometric method (reference value: 58.69 to 62.23%); format: functional
[20] = test system: MCF7; experiment: Induction of apoptosis in human MCF7 cells assessed as early apoptotic cells at 2 uM after 24 hrs by Annexin-V-FITC/propidium iodide staining based flow cytometric method (reference value: 2.36 to 2.86%); format: functional
[21] = test system: MCF7; experiment: Cell cycle arrest in human MCF7 cells assessed as accumulation at S phase at 0.3 uM after 12 hrs by propidium iodide staining based flow cytometric method (reference value: 27.63 to 32.34%); format: functional
[22] = test system: MCF7; experiment: Cell cycle arrest in human MCF7 cells assessed as accumulation at G2/M phase at 0.6 uM after 16 hrs by propidium iodide staining based flow cytometric method (reference value: 7.59 to 9.58%); format: functional
[23] = test system: MCF7; experiment: Cell cycle arrest in human MCF7 cells assessed as accumulation at G1 phase at 0.6 uM after 16 hrs by propidium iodide staining based flow cytometric method (reference value: 60.19 to 60.87%); format: functional
[24] = test system: A549; experiment: Cytotoxicity against human A549 cells after 24 hrs by MTT assay; format: functional, cell-based; details: A549, 24 h; outline: as §1
[25] = test system: MCF7; experiment: Induction of apoptosis in human MCF7 cells assessed as early apoptotic cells at 8 uM after 24 hrs by Annexin-V-FITC/propidium iodide staining based flow cytometric method (reference value: 2.36 to 2.86%); format: functional
[26] = test system: MCF7; experiment: Cell cycle arrest in human MCF7 cells assessed as accumulation at S phase at 0.6 uM after 16 hrs by propidium iodide staining based flow cytometric method (reference value: 29.55 to 32.22%); format: functional
[27] = test system: MCF7; experiment: Induction of apoptosis in human MCF7 cells assessed as viable cells at 8 uM after 24 hrs by Annexin-V-FITC/propidium iodide staining based flow cytometric method (reference value: 91.6 to 92.7%); format: functional; details: MCF7, 24 h, read-out: Activity
[28] = test system: MCF7; experiment: Cell cycle arrest in human MCF7 cells assessed as accumulation at G2/M phase at 0.3 uM after 12 hrs by propidium iodide staining based flow cytometric method (reference value: 5.43 to 13.68%); format: functional
[29] = test system: MCF7; experiment: Cell cycle arrest in human MCF7 cells assessed as accumulation at G1 phase at 0.9 uM after 12 hrs by propidium iodide staining based flow cytometric method (reference value: 58.69 to 62.23%); format: functional
[30] = test system: MCF7; experiment: Induction of apoptosis in human MCF7 cells assessed as necrotic cells at 2 uM after 24 hrs by Annexin-V-FITC/propidium iodide staining based flow cytometric method (reference value: 2.35 to 2.49%); format: functional
[31] = test system: MCF7; experiment: Induction of apoptosis in human MCF7 cells assessed as viable cells at 12 uM after 24 hrs by Annexin-V-FITC/propidium iodide staining based flow cytometric method (reference value: 91.6 to 92.7%); format: functional; details: MCF7, 24 h, read-out: Activity
[32] = test system: MCF7; experiment: Cell cycle arrest in human MCF7 cells assessed as accumulation at S phase at 0.6 uM after 4 hrs by propidium iodide staining based flow cytometric method (reference value: 29.55 to 32.22%); format: functional
[33] = test system: MCF7; experiment: Cell cycle arrest in human MCF7 cells assessed as accumulation at G2/M phase at 0.6 uM after 4 hrs by propidium iodide staining based flow cytometric method (reference value: 7.59 to 9.58%); format: functional
[34] = test system: MCF7; experiment: Cell cycle arrest in human MCF7 cells assessed as accumulation at S phase at 0.9 uM after 12 hrs by propidium iodide staining based flow cytometric method (reference value: 27.63 to 32.34%); format: functional
[35] = test system: MCF7; experiment: Induction of apoptosis in human MCF7 cells assessed as late apoptotic cells at 12 uM after 24 hrs by Annexin-V-FITC/propidium iodide staining based flow cytometric method (reference value: 2 to 3.7%); format: functional
[36] = test system: MCF7; experiment: Induction of apoptosis in human MCF7 cells assessed as viable cells at 2 uM after 24 hrs by Annexin-V-FITC/propidium iodide staining based flow cytometric method (reference value: 91.6 to 92.7%); format: functional; details: MCF7, 24 h, read-out: Activity
[37] = test system: MCF7; experiment: Induction of apoptosis in human MCF7 cells assessed as early apoptotic cells at 4 uM after 24 hrs by Annexin-V-FITC/propidium iodide staining based flow cytometric method (reference value: 2.36 to 2.86%); format: functional
[38] = test system: MCF7; experiment: Cytotoxicity against human MCF7 cells after 24 hrs by MTT assay; format: functional, cell-based; details: MCF7, 24 h; outline: as §1
[39] = test system: HeLa; experiment: Cytotoxicity against human HeLa cells after 24 hrs by MTT assay; format: functional, cell-based; outline: as §1

SMILES: COc1cc([C@@H]2c3cc4c(cc3[C@H](O)[C@H]3COC(=O)[C@H]23)OCO4)cc(OC)c1OC [PODOFILOX]
- Activity [1]: 72.04%
- Activity [2]: 10.5%
- Activity [3]: 20.81 - 27.26%
- Activity [4]: 47.97%
- Activity [5]: 2.34%
- Activity [6]: 45.4 - 47.67%
- IC50 [7]: 5.81 µM
- Activity [8]: 13.4%
- Activity [9]: 12.4%
- IC50 [10]: 3.72 µM
- Activity [11]: 8.61%
- Activity [12]: 6.65%
- Activity [13]: 27.34 - 31.52%
- Activity [14]: 4.65%
- Activity [15]: 30.75%
- viability at 4 µM [16]: 79.4%
- Activity [17]: 31.73%
- Activity [18]: 37.52%
- Activity [19]: 40.17%
- Activity [20]: 5.5%
- Activity [21]: 30.34%
- Activity [22]: 62.2%
- Activity [23]: 11.02%
- IC50 [24]: 9.34 µM
- Activity [25]: 10.1%
- Activity [26]: 26.78%
- viability at 8 µM [27]: 72.9%
- Activity [28]: 29.49%
- Activity [29]: 8.17%
- Activity [30]: 1.69%
- viability at 12 µM [31]: 62.8%
- Activity [32]: 29.63%
- Activity [33]: 22.4%
- Activity [34]: 19.79%
- Activity [35]: 17.4%
- viability at 2 µM [36]: 84.2%
- Activity [37]: 7.87%
- IC50 [38]: 7.13 µM
- IC50 [39]: 7.45 µM
